# Screening results (PubChem BioAssay)
# CHOP UPR activ – activators of apoptotic CHOP UPR arm, primary screen, cell-based, CHO-CHOP luciferase reporter, luminescence, uHTS | UPR activation; percent of tunicamycin response over DMSO baseline | activation, % at 10 µM | 330,000 tested, 0.34% active | AID 449763, 2010;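 active = at 10 µM dose, activation of 40% or more, normalized to positive control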;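 also: 100% = tunicamycin at 10 µg/mL and 0% = DMSO alone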
#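 Assay system: CHO cells with stable CHOP pathway luciferase reporter; Buffer or medium: F12 plus 10% serum; Times: 16-18 h cell attachment, then 6 h compound exposure, 37 °C; Signal: luciferase luminescence; Read-out basis: percent activation relative to tunicamycin control; Control set: tunicamycin high control, DMSO low control.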
# CHOP inhibitor – inhibitors of CHOP promoter induction, primary screen, cell-based, unfolded protein response, luciferase reporter. inhibition, % at 10 µM. 220,000 tested, 3.8% active. CHO-K1 CHOP-promoter luciferase, tunicamycin-induced, 15-18 h;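 active = compounds that reduced the stress-induced luciferase reporter signal by more than about 70% of percent inhibition, limit read from the data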;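 also: 0% = tunicamycin plus vehicle and 100% = wells without tunicamycin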
# UPR XBP1 act – activators of adaptive XBP1 UPR arm, primary screen, cell-based, CHO-XBP1 luciferase reporter, luminescence, uHTS | IRE1-XBP1 UPR activation; percent of tunicamycin response, DMSO as zero | activation, % at 20 µM | 330,000 tested, 0.33% active | AID 463104, 2010;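 active = versus positive control, 20 µM dose yields 30% or more activation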;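 also: 100% = tunicamycin at 10 µg/mL and 0% = DMSO only wells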
#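 incubation = overnight seeding at 37 °C, 6 h compound treatment at 37 °C | assay system = CHO-XBP1 cells stably carrying IRE1-XBP1-driven luciferase reporter | input = 1000 cells per well | detection = luciferase luminescence | dosing = single point, 20 µM final compound, 1% DMSO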
# CTSL1 counter – Fasciola hepatica cathepsin L1 inhibitors, primary screen, counter-screen for PFM18AAP inhibitor project, biochemical, QFRET, fluorogenic peptide substrate; recombinant F. hepatica cathepsin L1, Z-Leu-Arg-MCA fluorescence; inhibition, % at 5.96 µM; 300,000 tested, 0.49% active; AID 1906, 2009;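 active = inhibition above the mean of all tested compounds plus 3 SD, set per screening campaign, cut at about 17% in these data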;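 also: 0% = plate median of test compound wells and 100% = 1 µM Z-Phe-Ala-diazomethylketone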
# UCH37 inh – inhibitors of human UCH37 deubiquitinase, primary screen, biochemical, Ub-AMC cleavage, fluorescence; purified proteasome/UCH37; 330,000 tested, 0.33% active; inhibition, % (no concentration beside the values);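 active = mean inhibition over replicate wells above about 20%, limit read from the data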;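 also: 0% = compound-free wells with enzyme and 100% = wells lacking proteasome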
# Target sequence (Q9Y5K5 whole entry, looked up): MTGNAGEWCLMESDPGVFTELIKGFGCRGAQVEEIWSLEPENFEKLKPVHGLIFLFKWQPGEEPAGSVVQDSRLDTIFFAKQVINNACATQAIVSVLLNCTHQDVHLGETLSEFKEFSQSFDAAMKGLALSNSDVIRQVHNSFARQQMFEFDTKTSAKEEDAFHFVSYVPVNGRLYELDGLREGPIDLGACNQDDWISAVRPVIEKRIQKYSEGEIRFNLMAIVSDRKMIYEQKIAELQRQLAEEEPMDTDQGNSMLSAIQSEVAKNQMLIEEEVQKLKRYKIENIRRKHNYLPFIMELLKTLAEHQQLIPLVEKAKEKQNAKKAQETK
#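 Test system – human UCH37 enzyme supplied as purified proteasome complex · Incubation – 30 min preincubation with enzyme, 25 min cleavage at room temperature · Detection – AMC fluorescence from Ub-AMC cleavage, excitation 355 nm, emission 460 nm · Benchmarks – no-proteasome wells (full inhibition) and compound-free wells (no inhibition)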
# UPR XBP1 confirm – IRE1-XBP1 UPR arm activators, confirmation, cell-based, CHO-XBP1 luciferase reporter, luminescence, single concentration; shares compounds with UPR XBP1 act; activation, % at 20 µM; AID 485299, 2010; 1,000 tested, 63% active;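 active = reporter signal at least 30% of the positive control's activation in two or more of four replicate wells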;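 also: plate controls were DMSO negative control for no effect and tunicamycin 10 µg/mL positive control for full effect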
# UCH37 reconfirm – retest of human UCH37 deubiquitinase inhibitors, confirmation, biochemical, Ub-AMC cleavage rate, fluorescence; Proteasome-bound UCH37; 480 tested, 27% active; inhibition, % at 20 µM; shares compounds with UCH37 inh;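 active = average inhibition over replicates above about 50%, so the earlier screening hit is confirmed, limit read from the data; inactive = the rest, counted as false positives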;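 also: based on cleavage rate fitted by regression over a 30 min kinetic read; 0% = proteasome plus Ub-AMC and 100% = Ub-AMC without proteasome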
# The depositor's hits bear a star; . = not tested or not shown; ! = not active in a repeat. The entries come from a sample that favours hits as a whole.
SMILES,CHOP UPR activ,CHOP inhibitor,UPR XBP1 act,CTSL1 counter,UCH37 inh,UCH37 reconfirm,others
O=C(NN=C1CN2CCC1CC2)c1cccc(O)c1,.,.,.,.,2,.,
Cn1c(=O)[nH]c2nncnc2c1=O,1,.,2,3,30*,40,
Cc1ccc(-n2c(O)c(/C=N/c3ncc(Br)cc3Br)c(=O)[nH]c2=O)cc1,3,74*,31*,5,.,.,UPR XBP1 confirm=52*
COC(=O)C1=C(c2ccc(OC(F)(F)F)cc2)C[C@@H]2CC[C@H]1N2C(=O)NCCOc1ccc(OC)cc1,0,.,-3,.,49*,4,
COc1ccc(N2C(=O)/C(=C/c3ccc(N(C)C)o3)C(=O)NC2=S)cc1,-1,.,-2,6,25*,25,
O=c1[nH]c(=O)n(CCC2=CCCCC2)c(O)c1C=NCc1cccnc1,0,0,0,2,44*,42,
C=C1[C@@H](C)[C@H]2[C@H](Cc3ccccc3)NC(=O)[C@]23OC(=O)C=C[C@H](O)CCC[C@@H](C)CC=C[C@H]3[C@@H]1O,.,.,.,.,1,.,
CC(=O)O[C@@H]1C=C[C@](C)(O)C[C@@H](C)CC=C[C@H]2[C@H](O)C(C)=C(C)[C@H]3[C@H](Cc4ccccc4)NC(=O)[C@@]123,.,.,.,.,3,.,
Nc1ncnc2c1ccn2[C@@H]1O[C@H](CO)[C@@H](O)[C@H]1O,-4,.,-6,-4,3,.,
CC(O)(CS(=O)(=O)c1ccccc1)C(=O)Nc1ccc(C(F)(F)F)cc1 (configuration not stated),-2,-6,-2,0,-1,.,
COC(=O)C(O)(c1c(C)[nH]n(-c2ccccc2)c1=O)C(F)(F)F (configuration not stated),-1,28,-2,20*,85*,60*,
CCN(CC)c1ccc(/C=C2\C(=O)NC(=S)N(C)C2=O)o1,6,18,3,2,26*,29,
CC(C)[C@@]1(NC(=O)[C@@H]2C=C3c4cccc5[nH]cc(c45)C[C@H]3N(C)C2)O[C@@]2(O)[C@@H]3CCCN3C(=O)[C@H](Cc3ccccc3)N2C1=O,.,6,.,.,.,.,
O=C1NC(=O)C(=Cc2ccc(N3CCOCC3)o2)C(=O)N1,1,-13,0,6,27*,36,
COc1cc(C(=O)NN=CC23CC[C@@H](O)CC2(O)CC[C@@H]2[C@@H]3CCC3(C)C(C4=CC(=O)OC4)CCC23O)ccc1O (some centres not stated),.,.,.,.,3,.,
COc1ccc(C(=O)ON=C(C(N)=O)P(=O)(OC(C)C)OC(C)C)cc1,.,.,.,.,4,.,
COc1ccc(/C=C2\C(=NO)C3CCN2CC3)cc1,.,.,.,.,2,.,
COc1cc2c(cc1OC)-c1c(OC)c(OC)cc3c1C(C2)N(C)CC3 (configuration not stated),-3,-30,0,3,28*,38,
Cc1c(N=Nc2c(O)[nH]c(=S)[nH]c2=O)c(=O)n(-c2ccccc2)n1C,-1,8,0,11,30*,10,
CC(=NOC(=O)N(C)C)c1ncc(C(F)(F)F)cc1N1CCOCC1,.,.,.,.,3,.,
C#C[C@@]1(O)CCC2C3CCC4=CC(=NOCC(=O)NC(C(=O)O)C(C)O)CC[C@]4(C)C3CC[C@@]21C (some centres not stated),.,.,.,.,4,.,
Cc1c(C=NO)c2ccccc2n1C,.,.,.,.,1,.,
CCN(CC)c1ccc(/C=C/[N+](=O)[O-])cc1,14,-78,112*,2,3,.,UPR XBP1 confirm=76*
COc1cc(C(c2c(C)[nH]n(-c3ccccc3)c2=O)c2c(C)[nH]n(-c3ccccc3)c2=O)cc(OC)c1OC,1,9,-3,8,53*,94*,
CCOC(=O)c1c(NC(=O)c2c(N)n(CCCOC)c3nc4ccccc4nc23)sc2c1CCCC2,1,27,-3,-3,3,.,
SMILES,CHOP UPR activ,CHOP inhibitor,UPR XBP1 act,CTSL1 counter,UCH37 inh,UCH37 reconfirm,others
CCn1nc(/C=C/c2ccccc2)nc2c(=O)n(C)c(=O)nc1-2,-5,105*,-10,.,96*,100*,
CC1=CC2C=C(C)C(C)C3C(CC(C)C)NC(=O)C23C(=O)C=CC(O)C(O)CC1 (configuration not stated),.,.,.,.,4,.,
CNC(=O)ON=C(N)Cc1csc2ccc(Cl)cc12,.,.,.,.,3,.,
CCN(CC)c1ccc(N=Cc2c(O)n(Cc3ccccc3)c(=O)[nH]c2=O)cc1,8,96*!,31*,2,-7,.,UPR XBP1 confirm=35*!
COC(=O)c1nc(-c2ccc3c(n2)C(=O)C(N)=C(OC)C3=O)c(N)c(-c2ccc(OC)c(OC)c2O)c1C,21,43,2,110*,69*,37,
CCN(CC)c1ccc(/C=C2\C(=O)NC(=S)N(c3ccc(OC)cc3OC)C2=O)o1,-3,.,-4,2,27*,32,
COc1cc(C=Nn2cnnc2)ccc1OC(=O)N(C)C,.,.,.,.,-2,.,
CCN(CC)CCN=Cc1c(O)n(CCC2=CCCCC2)c(=O)[nH]c1=O,-1,17,-9,-2,-1,.,
